Experimental data as given in ChEMBL document CHEMBL2040734, “Benzothiazoles: search for anticancer agents” (2012).

Legend:
Type in all cases: functional
CCRF-CEM = test: Growth inhibition of human CCRF-CEM cells after 48 hrs by sulforhodamine B assay
How it was run: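 Cells were in RPMI 1640 with 5% FBS and pre-incubated 24 h. Read-out was TCA fixation, SRB staining and absorbance at 515 nm. GI50 was the concentration where [(Ti−Tz)/(C−Tz)]×100 = 50, taken from log concentration vs % growth curves. It is given as ">" the top concentration when not reached.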

U-251 = test: Cytotoxicity against human U251 cells assessed as cell growth at 10 '-5 M after 48 hrs by sulforhodamine B assay; conditions: U-251, 48 h, read-out: Activity
NCI-H226 [1] = test: Cytotoxicity against human NCI-H226 cells assessed as cell growth at 100 uM after 48 hrs by sulforhodamine B assay; conditions: NCI-H226, 48 h, read-out: Activity
HOP-92 = test: Growth inhibition of human HOP92 cells after 48 hrs by sulforhodamine B assay; conditions: HOP-92, 48 h
How it was run: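 Adherent NCI-60 lines were grown in RPMI 1640 with 5% FBS and 2 mM L-glutamine, plated at 5000–40,000 cells/well and preincubated 24 h. They were then exposed to five concentrations (0.01–100 µM, from a DMSO stock) for 48 h at 37 °C, 5% CO2. Cells were fixed with cold TCA (10% final, 60 min, 4 °C) and stained with 0.4% SRB. Dye was solubilized in 10 mM Tris base and A515 read. GI50 was derived from time-zero, control and treated absorbances.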

NCI-H226 [2] = test: Cytotoxicity against human NCI-H226 cells assessed as cell growth at 1 uM after 48 hrs by sulforhodamine B assay; conditions: NCI-H226, 48 h, read-out: Activity
NCI-H226 [3] = test: Cytotoxicity against human NCI-H226 cells assessed as cell growth at 0.1 uM after 48 hrs by sulforhodamine B assay; conditions: NCI-H226, 48 h, read-out: Activity
NCI-H226 [4] = test: Cytotoxicity against human NCI-H226 cells assessed as cell growth at 10 uM after 48 hrs by sulforhodamine B assay; conditions: NCI-H226, 48 h, read-out: Activity

Structure (SMILES)	GI50 (CCRF-CEM) [µM]	LC50 (CCRF-CEM) [µM]	TGI (CCRF-CEM) [µM]	growth at 10 µM (U-251) [%]	growth at 100 µM (NCI-H226 [1]) [%]	GI50 (HOP-92) [µM]	TGI (HOP-92) [µM]	CC50 (HOP-92; read-out: LC50 (the source's name)) [µM]	growth at 1 µM (NCI-H226 [2]) [%]	growth at 0.1 µM (NCI-H226 [3]) [%]	growth at 10 µM (NCI-H226 [4]) [%]
Cc1ccc2nc(Nc3c(C)cccc3C)sc2c1	> 100	> 100	> 100	34	–	–	–	–	–	–	–
Clc1cccc(Cl)c1Nc1nc2cccc(Cl)c2s1	1.32	> 100	4.43	–	-72	0.0718	0.69	3.61	-9	45	-83
